In ChEMBL document CHEMBL4251758, “Small Molecule Inhibition of MicroRNA miR-21 Rescues Chemosensitivity of Renal-Cell Carcinoma to Topotecan” (J Med Chem, 2018):
Calls of active or inactive are those of the source. The rule behind the calls is not given here.

Assays:
microRNA 21 [1] = assay: Inhibition of miR-21 RNA in human HeLa cells harboring miR-21 binding sequence in 3'-UTR of firefly luciferase gene assessed as increase in luciferase expression incubated for 48 hrs by Bright-Glo luciferase reporter gene assay; type: cell-based
Summary of the method: (§1)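 HeLa-miR21-Luc stable line (miR-21 site in the firefly luciferase 3′-UTR), 1000 cells per well. Compound or DMSO (0.1% final) added after overnight attachment, in triplicate, for 48 h. Bright-Glo luminescence was normalized to XTT viability (450 nm) and expressed as fold change relative to DMSO. At least three independent experiments.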

HCT-116 = assay: Cytotoxicity against human HCT116 cells after 72 hrs by XTT assay; type: functional, cell-based; conditions: HCT-116, 72 h
Summary of the method: (§2)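 Cells seeded at 500 per well, incubated overnight, then exposed to increasing compound concentrations (0.1% DMSO final, DMSO control) in triplicate for 72 h. Activated XTT added; absorbance read at 450 nm with 630 nm background at start and after 4 h at 37 °C, 5% CO2. Change normalized to DMSO as % viability; IC50 from variable-slope sigmoidal fit; three independent measurements.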

NIH3T3 = assay: Cytotoxicity against mouse NIH/3T3 cells up to 100 uM after 72 hrs by XTT assay; type: cell-based; conditions: nih3t3, 72 h; summary of the method: as §2
microRNA 21 [2] = assay: Inhibition of miR-21 RNA in human A498 cells assessed as increase in PTEN expression at 10 uM after 48 hrs by Western blot analysis relative to control; type: cell-based
Summary of the method: (§3)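 A498 cells, 250,000 per well, treated with 10 μM compound or DMSO (0.1%) for 48 h and lysed in RIPA buffer. Lysates were run on 10% SDS-PAGE, transferred to PVDF, and probed with rabbit anti-PTEN, anti-PDCD4 and anti-GAPDH, then HRP secondary. Chemiluminescence densitometry was normalized to GAPDH, then to DMSO.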

[3] = Inhibition of miR-125b RNA (unknown origin) transfected in human PC3 cells at 10 uM after 48 hrs by Bright-Glo luciferase reporter gene assay; type: cell-based
HeLa = assay: Effect on primary miR-21 expression levels in human HeLa cells at 10 uM after 48 hrs by qRT-PCR analysis; type: functional, cell-based
Summary of the method: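 HeLa cells were treated with 10 μM compound or DMSO (1% final) for 48 h, then RNA was isolated. 50 ng RNA was reverse-transcribed with iScript. TaqMan qPCR used pri-miR-21 and GAPDH primers. Triplicate Ct values were normalized to GAPDH and to DMSO controls by the 2−ΔΔCt method.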

microRNA 21 [4] = assay: Inhibition of miR-21 RNA in human A498 cells assessed as potentiation of topotecan-induced inhibition of colony formation by measuring reduction in topotecan IC50 at 10 uM after 2 weeks by crystal violet staining-based microscopic analysis relative to topotecan alone; type: cell-based
Summary of the method: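 A498 cells, 10,000 per well, seeded in 0.45% low-melt agarose in DMEM over a 0.7% agarose base layer, containing increasing compound concentrations or DMSO (0.1% final), in triplicate. For combinations, the inhibitor was held at 10 μM. After 2 weeks, colonies were stained with 0.1% crystal violet and imaged by z-stack microscopy. Colony counts were normalized to DMSO; IC50 from sigmoidal fit.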

microRNA 21 [5] = assay: Inhibition of miR-21 RNA in human A498 cells assessed as increase in PDCD4 expression at 10 uM after 48 hrs by Western blot analysis relative to control; type: cell-based; summary of the method: as §3
SK-OV-3 = assay: Decrease in mature miR-21 expression levels in human SKOV3 cells at 10 uM after 48 hrs by qRT-PCR analysis; type: functional, cell-based
MCF7 = assay: Cytotoxicity against human MCF7 cells after 72 hrs by XTT assay; type: functional, cell-based; conditions: MCF7, 72 h; summary of the method: as §2
[6] = Stabilization of pre-miR-21 RNA (unknown origin) assessed as increase in melting temperature at 10 uM by UV-spectrophotometric analysis
Summary of the method: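 Melting-curve analysis of precursor miR-21 RNA run with test compound, with DMSO as the reference condition and tobramycin (10 μM) as a positive control for RNA binding and stabilisation. Read-out is the shift in melting temperature of pre-miR-21 relative to the DMSO sample.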

microRNA 21 [7] = assay: Inhibition of miR-21 RNA in human A498 cells assessed as potentiation of topotecan-induced cytotoxicity by measuring reduction in topotecan IC50 at 10 uM after 72 hrs by XTT assay relative to topotecan alone; type: cell-based
Summary of the method: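 The chemotherapeutic agent (topotecan) was titrated while the miR-21 inhibitor was held at a fixed concentration, 0.1% DMSO final, in triplicate. Cells were seeded at 500 per well and treated after overnight attachment. After 72 h, XTT was read at 450 nm (630 nm background) at start and after 4 h. Signal normalized to DMSO; IC50 from variable-slope sigmoidal fit.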

A 172 = assay: Cytotoxicity against human A172 cells after 72 hrs by XTT assay; type: functional, cell-based; conditions: A 172, 72 h; summary of the method: as §2
microRNA 21 [8] = assay: Inhibition of miR-21 RNA in human A498 cells assessed as potentiation of topotecan-induced apoptosis by measuring increase in caspase-3/7 activity at 10 uM after 24 hrs by Caspase-Glo 3/7 assay relative to topotecan alone; type: cell-based
Summary of the method: (§4)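 A498 cells, 10,000 per well, treated after overnight attachment for 24 h with DMSO (0.1%), 400 nM topotecan, 10 μM inhibitor, or topotecan plus inhibitor at those levels. Caspase-3/7 activity read by Caspase-Glo 3/7 luminescence and normalized to DMSO. At least three independent experiments; unpaired t test.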

A498 = assay: Induction of apoptosis in human A498 cells assessed as increase in caspase-3/7 activity at 10 uM after 24 hrs by Caspase-Glo 3/7 assay relative to control; type: functional; summary of the method: as §4
[9] = Inhibition of miR-122 RNA (unknown origin) transfected in human Huh7-psiCHECK-miR122 cells at 10 uM incubated for 48 hrs by Bright-Glo luciferase reporter gene assay
microRNA 21 [10] = assay: Inhibition of promoter activity of miR-21 RNA (unknown origin) transfected in human HeLa cells at 10 uM after 48 hrs by Bright-Glo luciferase reporter gene assay; type: cell-based
Summary of the method: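 HeLa cells, 10,000 per well, treated after overnight attachment with 10 μM compound or DMSO (0.1% final) in triplicate for 48 h. Cells were then transfected for 3 h with 100 ng pGL4-miR21P (miR-21 promoter driving firefly luciferase) or empty pGL4.10. Medium was replaced with compound-containing medium for a further 24 h, followed by Bright-Glo luminescence read.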

microRNA 21 [11] = assay: Inhibition of miR-21 RNA in human HeLa cells harboring miR-21 binding sequence in 3'-UTR of firefly luciferase gene assessed as increase in luciferase expression incubated for 48 hrs by Bright-Glo luciferase reporter gene assay relative to control; type: cell-based; summary of the method: as §1
U-87 MG = assay: Cytotoxicity against human U87 cells after 72 hrs by XTT assay; type: functional, cell-based, U-87MG ATCC; summary of the method: as §2
[12] = Inhibition of miR-221 RNA (unknown origin) transfected in human PC3 cells at 10 uM after 48 hrs by Bright-Glo luciferase reporter gene assay; type: cell-based

SMILES: C#CCOc1ccc(-c2noc(-c3nnn(-c4cccc(/C(C)=N/O)c4)c3N)n2)cc1
- EC50 (microRNA 21 [1]): 5.3 µM
- inhibition (microRNA 21 [1]): Dose-dependent effect
- IC50 (HCT-116): 5.9 µM
- Activity (NIH3T3): Non-Toxic
- fold change (FC) (microRNA 21 [2]): 1.5
- inhibition [3]: inactive
- Activity (HeLa): inactive
- fold change (FC) (microRNA 21 [4]): 27
- fold change (FC) (microRNA 21 [5]): 9.5
- Activity (SK-OV-3): inactive
- IC50 (MCF7): 4.5 µM
- Activity [6]: inactive
- fold change (FC) (microRNA 21 [7]): 11
- IC50 (A 172): 4.6 µM
- fold change (FC) (microRNA 21 [8]): 1.6
- Activity (A498): 20%
- inhibition [9]: inactive
- inhibition (microRNA 21 [10]): inactive
- fold change (FC) (microRNA 21 [11]): 12.2
- IC50 (U-87 MG): 3.3 µM
- inhibition [12]: inactive
